Assays:
[1] = tested on: human plasma prothrombin time; test: Human plasma prothrombin time; type: biochemical; conditions: concentration that doubled the prothrombin time in human plasma; Thromborel S
Procedure, shortened: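 KM-2 control plasma mixed with test compound solution and incubated 1 min at 37°C. Clotting triggered with thromboplastin (ISI=1) and time read on a coagulometer. The concentration doubling PT was estimated by regression from dose-response curves.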

human FXa = human FXa (Homo sapiens, UniProt P00742); test: Factor Xa inhibition, chromogenic substrate assay; type: biochemical
Chain of human FXa (P00742 235-488 limits assumed): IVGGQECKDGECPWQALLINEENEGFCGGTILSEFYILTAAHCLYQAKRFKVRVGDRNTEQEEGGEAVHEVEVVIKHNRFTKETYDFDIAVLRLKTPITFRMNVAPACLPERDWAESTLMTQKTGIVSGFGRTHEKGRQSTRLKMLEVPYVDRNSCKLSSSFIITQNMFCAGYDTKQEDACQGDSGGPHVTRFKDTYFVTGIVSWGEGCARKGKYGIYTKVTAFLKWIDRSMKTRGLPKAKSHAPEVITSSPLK
Chain of human FXa (P00742 41-179 partner limits assumed): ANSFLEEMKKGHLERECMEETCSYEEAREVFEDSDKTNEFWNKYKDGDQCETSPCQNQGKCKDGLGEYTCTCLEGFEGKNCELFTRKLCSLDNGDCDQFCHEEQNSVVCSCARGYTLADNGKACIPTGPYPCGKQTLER
Procedure, shortened: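 Human FXa (0.0625 U/mL) and test compound in aqueous 5% (v/v) DMSO mixed in Tris-BSA buffer (0.2 M NaCl, 0.1 M Tris, 0.2% BSA, pH 7.4). Chromogenic substrate added to start the reaction, then 10 s stirring. OD at 405 nm followed over time against a DMSO-only reference. Inhibition = 1 − OD(inhibitor)/OD(reference). IC50 derived from the concentration dependence.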

Row | Compound | PTx2 [1] | IC50 (human FXa)
1 | CNC(=O)N(C)c1ccc(C(=O)Nc2ccc(C)cc2C(=O)Nc2ccc(Cl)cn2)cc1 [Compound 117, N-(5-chloropyridin-2-yl)-5-methyl-2-[(4-{methyl[(methylamino)carbonyl]amino}benzoyl)amino]benzamide] | 2.0 ± 0.4 µM | 0.15 ± 0.03 nM
2 | CC(=N)N(C)c1ccc(C(=O)Nc2ccc(C)cc2C(=O)Nc2ccc(Cl)cn2)c(F)c1 [Compound 302, N-(2-{[(5-chloropyridin-2-yl)amino]carbon-yl}-4-methylphenyl)-4-[ethanimidoyl(methyl)amino]-2-fluorobenzamide] | 0.09 ± 0.02 µM | 0.8 ± 0.2 nM
3 | CC(=N)N(C)c1ccc(C(=O)Nc2ccc(Cl)cc2C(=O)Nc2ccc(Cl)cn2)c(F)c1 [Compound 303, N-(4-chloro-2-{[(5-chloropyridin-2-yl)amino]carbonyl}phenyl)-4-[ethanimidoyl (methyl)amino]-2-fluorobenzamide] | 0.09 ± 0.02 µM | 1 ± 0.2 nM
4 | CC(=N)N(C)c1ccc(C(=O)Nc2ccc(C)cc2C(=O)Nc2ccc(Cl)cc2)cc1 [Compound 304, N-(4-chlorophenyl)-2-({4-[ethanimidoyl (methyl)amino]benzoyl}amino)-5-methylbenzamide] | >30 µM | 1 ± 0.2 nM
5 | COc1cc(N(C)C(C)=N)ccc1C(=O)Nc1ccc(C)cc1C(=O)Nc1ccc(Cl)cn1 [Compound 307, N-(2-{[(5-chloropyridin-2-yl)amino]carbonyl}-4-methylphenyl)-4-[ethanimidoyl(methyl)amino]-2-methoxybenzamide] | 2.0 ± 0.4 µM | 1 ± 0.2 nM
6 | CC(=N)N(C)c1ccc(C(=O)Nc2ccccc2C(=O)Nc2ccc(Cl)cn2)cc1 [Compound 310, N-(5-chloropyridin-2-yl)-2-({4-[ethanimidoyl (methyl)amino]benzoyl}amino)benzamide] | 0.50 ± 0.12 µM | 2 ± 0.2 nM
7 | CNC(=O)N(C)c1ccc(C(=O)Nc2ccc(C)cc2C(=O)Nc2ccc(Cl)cc2)cc1 [Compound 311, N-(4-chlorophenyl)-5-methyl-2-[(4-{methyl [(methylamino)carbonyl]amino}benzoyl)amino]benzamide] | >30 µM | 2 ± 0.3 nM
8 | CNC(=O)N(C)c1ccc(C(=O)Nc2ccc(C)cc2C(=O)Nc2ccc(C)cc2)cc1 [Compound 312, 5-methyl-2-[(4-{methyl[(methylamino)carbonyl]amino}benzoyl)amino]-N-(4-methyl-phenyl)benzamide] | 3.0 ± 0.6 µM | 0.15 ± 0.03 nM
9 | CNC(=O)N(C)c1ccc(C(=O)Nc2ccccc2C(=O)Nc2ccc(Cl)cn2)cc1 [Compound 317, N-(5-chloropyridin-2-yl)-2-[(4-{methyl[ (methylamino)carbonyl]amino}benzoyl)amino]benzamide] | 3.0 ± 0.6 µM | 0.25 ± 0.05 nM
